Assay results from paper PMC8561282 (Haematologica, 2021).
Entries after “also recorded” stand apart in the source; their conditions may differ.

Key:
[1] = system: pentose phosphate pathway; test: 1,2,3-13C3-glucose tracing; type: cell-based, mouse
Method in brief: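 Red cells from wild-type, humanized band 3, HA Del (lacking residues 1-11) and BS KO (lacking residues 12-23) mice were stimulated with methylene blue and incubated with 1,2,3-13C3-glucose at 37 °C for 1 h. In rescue arms, cells were preincubated with recombinant band 3 N-terminal peptide (residues 1-56). The read-out was the ratio of lactate isotopologues +3 (glycolysis) and +2 (pentose phosphate pathway), measured by UHPLC-MS.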

[2] = system: RBC from WT, HuB3, HA Del and BS KO mice; test: Glutathione oxidation; type: cell-based, mouse
GAPDH = test: 15N-HSQC NMR of band 3 peptide 1-56 upon titration of GAPDH; type: binding; conditions: 25 °C, 100 or 200 GAPDH (mM in text, μM in legend)
Method in brief: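 15N-HSQC spectra of 15N-labelled recombinant band 3 peptide 1-56 were recorded at 25 °C on a 900 instrument using a standard sequence. Recombinant GAPDH (tetramer) was titrated at 0, 100 and 200 (units as printed are unreliable). Individual residue amide signals were followed across the titration.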

[3] = system: RBC cytosol and membrane proteins; type: binding, human; conditions: part of macromolecular complexes with direct interactors
[4] = system: pentose phosphate pathway; type: cell-based, human; conditions: RBC lysates, 1,2,3-13C3-glucose 5 mM, 37 °C, 1 h, methylene blue; recombinant peptide
Method in brief: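 Red cell lysates came from the band 3 Neapolis subject (AE1 residues 1-11 absent) and from healthy donors (n=3). Lysates were incubated with 1,2,3-13C3-glucose at 37 °C for 1 h under methylene blue stimulation, with or without recombinant N-terminal band 3 peptide (residues 1-56). Isotopologues were measured by UHPLC-MS to assess pentose phosphate pathway activation.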

[5] = recombinant peptide, 1,2,3-13C3-glucose, methylene blue

Row | Compound | Activation of the PPP, methylene blue stimulation, HA Del ([1]; 37 °C, 1 h, HA Del mouse RBC) | Glutathione oxidation with MB [2] | Y8 amide signal upon GAPDH titration (GAPDH) | Y46 amide signal upon GAPDH titration (GAPDH) | Candidate indirect interactors by pull-down followed by crosslinking [3] | PPP activation and glycolysis with peptide, all mouse strains ([1]; legend of Figure 1I, recombinant peptide, methylene blue) | PPP activation with peptide, BS KO mouse RBC [1, 5] | PPP activation with peptide, HA Del mouse RBC [1, 5] | Rescue of the deficit in PPP activation, band 3 Neapolis [4]
1 | CN(C)c1ccc2nc3ccc(=[N+](C)C)cc-3sc2c1 [MB, methylene blue, reference compound] | ablated in HA Del mice | increased glutathione oxidation (GSSG/GSH ratios) | – | – | – | – | – | – | –
2 | AE11-56: recombinantly expressed peptide coding for amino acids 1-56 of the N-terminus of band 3 (AE1) (MEELQDDYEDMMEENLEQEEYEDPDIPESQMEEPAAHDTEATATDYHTTSHPGTHK; UniProt P02730 1-56, looked up, fragment) | – | – | near complete disappearance of the central Y8 amide | no chemical shift perturbations | peroxiredoxin 2,[51] peroxiredoxin 6, catalase, phosphofructokinase isoforms,[12] proteins 4.1 and 4.2, glucose phosphate isomerase, stomatin, adducin b, carbonic anhydrase 1, and 1-phosphatidylinositol 4,5-bisphosphate phosphodiesterase η-2 | increased PPP activation and decreased glycolysis in HA Del mice and further exacerbated responses in all the other strains | higher basal levels and further increases in PPP activation by MB | the defect in PPP activation of HA Del mice was rescued | a defect that was corrected by rescue; also recorded: partially rescued in vitro
